# Compound activity deposited in PubChem by Broad Institute.
# Most compounds without a hit are left out; they make up all but 2.4% or so of the library.
# Ecoli rRNA inh: inhibitors of bacterial rRNA selective over humanized ribosomes | GFP signal change (wild-type ribosome), % (no concentration beside the values) | E. coli WT GFP vs humanized-ribosome RFP mutants, fluorescence, 24 h; active compounds read low; DMSO median 0, no signal -100 | actives 1.6% (n = 350,000);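 active = significant combined selectivity score with lowered wild-type GFP, culture density cut under 30%, mutant RFP and density less affected; inactive = any of these conditions unmet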
# E-selectin induc: E-selectin induction on HUVECs; P16581; HUVEC E-selectin immunofluorescence imaging; normalized: neutral wells 0, TNF-alpha wells 100; activation, % at 7.58 µM; actives 0.37% (n = 260,000); AID 686992;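 active = mean E-selectin-positive cell signal at least 10% of the positive control, reached in at least 60% of replicates, without over 20% cell loss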
# Target sequence (P16581 whole entry, looked up): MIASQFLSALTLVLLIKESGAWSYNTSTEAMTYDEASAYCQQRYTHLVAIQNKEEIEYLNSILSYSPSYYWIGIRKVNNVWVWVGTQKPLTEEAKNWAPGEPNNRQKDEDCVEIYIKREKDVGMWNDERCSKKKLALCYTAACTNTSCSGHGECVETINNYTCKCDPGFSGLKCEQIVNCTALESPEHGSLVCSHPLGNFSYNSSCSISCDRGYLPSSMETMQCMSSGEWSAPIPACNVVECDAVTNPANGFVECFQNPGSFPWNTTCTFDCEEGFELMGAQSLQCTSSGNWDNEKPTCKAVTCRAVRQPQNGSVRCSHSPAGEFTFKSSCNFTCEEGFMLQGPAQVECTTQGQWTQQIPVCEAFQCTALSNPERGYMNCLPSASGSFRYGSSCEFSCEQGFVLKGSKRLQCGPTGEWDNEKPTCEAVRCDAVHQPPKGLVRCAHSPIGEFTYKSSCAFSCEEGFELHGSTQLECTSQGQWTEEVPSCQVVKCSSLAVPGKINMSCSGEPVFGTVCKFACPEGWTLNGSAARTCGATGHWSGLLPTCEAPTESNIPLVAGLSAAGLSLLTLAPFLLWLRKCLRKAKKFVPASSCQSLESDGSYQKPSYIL
#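 System: HUVEC, human umbilical vein endothelial cells; quantity: 3,000 cells/well; buffer or medium: EGM-2 medium, gelatin-coated wells; dosing: single-point compound dose; detection: immunofluorescence imaging; evaluation: % PE-positive cells; benchmarks: TNF-alpha, DMSO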
# EWS-Fli block: inhibitors of EWS/Fli oncoprotein transcriptional activity | A673 NR0B1-luciferase reporter, viability-normalised | inhibition, % at 12.6 µM | actives 0.67% (n = 350,000);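 active = mean inhibition of at least 50% after viability correction, with every replicate also passing that limit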;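 note: firefly luciferase signal divided by Alamar Blue viability fluorescence both relative to DMSO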
# LGR2 antag: blocks bursicon-induced cAMP signaling via Drosophila LGR2; inhibition, % at 9.99 µM; actives 0.35% (n = 380,000); AID 720647; HEK293 LGR2, CRE-luciferase, bursicon-stimulated, 4 h;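 active = drop in luminescence signal, shown as inhibition above about 50% in the replicate tests, limit read from the data, passing the limit was not always enough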;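 note: agonist challenge used bursicon conditioned medium at about half maximal strength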
# Starred values were filed as active, the others as inactive; ? = inconclusive; nt = not tested or not shown.
SMILES,Ecoli rRNA inh,E-selectin induc,EWS-Fli block,LGR2 antag
CC(C)NC(=O)N(C)C[C@@H]1Oc2c(cccc2N(C)C)C(=O)N(C)C[C@@H]1C,-4,nt,nt,nt
CC(C)(C)NC(=O)NC(=O)C[n+]1ccc(Cc2ccc([N+](=O)[O-])cc2)cc1,-14*,0,19,18
Cc1ccc(-c2nc(N=Nc3ccc(O)cc3)n[nH]2)cc1,nt,nt,nt,2
Cc1ccc(-n2[nH]c(=O)c(-c3ccccn3)c2C)cc1,2,nt,74*,94*
CCN(CC)S(=O)(=O)c1ccc(O)c(C(=O)OCC(=O)NC23CC4CC(CC(C4)C2)C3)c1,-21*,0,6,1
C[C@H]1CN([C@@H](C)CO)C(=O)c2cccc(NC(=O)CCCCCC(=O)Nc3ccccc3N)c2O[C@@H]1CN(C)Cc1ccc(-c2ccccc2)cc1,-3,1,-6,8
C[C@H]1CN([C@@H](C)CO)C(=O)c2cccc(NC(=O)Nc3ccc(F)cc3)c2O[C@H]1CN(C)CC1CCCCC1,0,34*,2,2
CN1CCN(C(=O)c2cc3c(c(-c4cccc(-c5ccccc5F)c4)n2)[C@H](CCO)N([S@@](=O)C(C)(C)C)C3)CC1,-1,0,-2,-6
C/C(=N\Nc1nc2ccccc2[nH]1)c1ccc(N2CCOCC2)cc1,-48*,nt,-44,-5
COc1cc(/C=C2\NC(=S)NC2=O)ccc1OCc1cccc(C(=O)O)c1,-3,0,-20,18
CCCc1cc(C(=O)Nc2cc(OC)ccc2OC)cs1,-32*,0,-21,-11
OCC1OC(n2cnc3c(NC4CCCC4)ncnc32)C(O)C1O (stereo not given),nt,?,-8,5
C[C@@H]1CN([C@@H](C)CO)C(=O)c2cc(C#Cc3ccccc3)cnc2O[C@H]1CN(C)C(=O)CN(C)C,1,1,-5,14
Cc1ccc(C)c(S(=O)(=O)N(C(=O)c2ccncc2)c2ccc(OC(=O)c3ccncc3)cc2)c1,2,nt,5,96*
Cc1cccc(-c2ccc([C@@H]3[C@H]4CN(C(=O)c5cnccn5)CC(=O)N4[C@H]3CO)cc2)c1,-1,nt,nt,nt
CCOc1ccc(S(=O)(=O)Nc2ccc(S(=O)(=O)N3CCCCC3)cc2)cc1,-4,nt,nt,-9
COc1ccccc1-n1c(SCC(=O)O)nc2c(sc(=S)n2-c2ccc(C)c(C)c2)c1=O,-21*,?,-11,6
O=C(Nc1ccc(F)cc1)N1CCCCN2[C@@H](CO)[C@H](c3ccc(C#Cc4ccccc4)cc3)[C@@H]2C1,-56,16,60*,11
CO[C@@H]1CN(C)C(=O)c2ccc(NC(=O)C3CC3)cc2OC[C@@H](C)N(C(=O)NC(C)C)C[C@H]1C,0,0,-2,-13
O=C(CN(Cc1ccccc1)S(=O)(=O)c1ccccc1)N/N=C/c1ccccc1[N+](=O)[O-],-19*,nt,3,18
Cc1ccc(S(=O)(=O)N(C)C[C@H]2Oc3ccc(NC(=O)C4CC4)cc3C(=O)N([C@H](C)CO)C[C@@H]2C)cc1,-3,-7,1,11
C[C@@H]1CN([C@H](C)CO)S(=O)(=O)c2ccc(-c3cncnc3)cc2O[C@H]1CN(C)C,8,0,-4,0
COc1ccc(C(=O)Nc2cnc(NC(=O)c3cccs3)cc2C)cc1,-7,33*,-68,-2
C[n+]1cc2c3c(ccc2c2ccc4cc5c(cc4c21)OCO5)OCO3,nt,2,59*,101*
CCCNC(=O)C[C@@H]1C[C@@H]2c3cc(NS(=O)(=O)c4ccc(OC)cc4)ccc3O[C@@H]2[C@H](CO)O1,-2,0,5,-2
SMILES,Ecoli rRNA inh,E-selectin induc,EWS-Fli block,LGR2 antag
COc1ccc2c3c(n(C)c2c1)[C@@H](CO)NCC31CCN(C(=O)c2ccc(F)cc2)CC1,2,0,-5,-15
Cc1cccc(C)c1Nc1ncnc2ccccc12,-34*,0,9,8
Cc1ccc2[nH]cc(/C=C/c3cc[n+](C)cc3)c2c1,59,0,60*,16
COc1ccc(NC(=O)N[C@@H]2CC[C@@H](CCNC(=O)CCN3CCCCC3)O[C@@H]2CO)cc1,2,0,2,-4
O=C1C=CCCN1S(=O)(=O)/C=C/c1ccccc1,nt,nt,62*,nt
Cc1c(C(=O)N2CCN(S(=O)(=O)c3cc(F)ccc3F)CC2)oc2ccccc12,-18,343*,2,15
CCOC(=O)c1c(NC(=O)C(NCCN(C)C)c2ccccc2)sc2c1CCCC2 (stereo not given),-38,nt,59*,3
O=C(/C=C/c1ccccc1)Nc1cccnc1Oc1ccccc1F,-16*,0,-49,nt
CCOC(=O)C1CCN(c2ncnc3c(C)csc23)CC1,-25*,0,9,-58
